Measurements reported in ChEMBL document CHEMBL4184239, “Therapeutic effects of isothiocyanate prodrugs on rheumatoid arthritis” (Bioorg Med Chem Lett, 2018).
One block for each compound: values may come before it. Active and inactive are the calls of the source. No cut-off for these calls is given here.

Key:
clinical = details: human, in vivo
in vivo = details: rat
[1] = Prodrug conversion in mouse plasma assessed as formation of 1-isothiocyanato-4-(methylsulfinyl)butane measured after 24 hrs by HPLC method; assay type: ADME, cell-free
[2] = Prodrug conversion in mouse plasma assessed as Tmax for formation of 1-isothiocyanato-4-(methylsulfinyl)butane measured after 24 hrs by HPLC method; assay type: ADME, cell-free
[3] = Stability in mouse plasma assessed as time duration for complete drug degradation by HPLC method; assay type: ADME, cell-free
[4] = Stability in HEPES buffer at pH 4.4 measured within 24 hrs by HPLC method; assay type: physicochemical; details: pH 4.4, 24 h
How it was run: (§1)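 Prodrug incubated in HEPES buffer at pH 4.4 or pH 7.4; concentrations of prodrug and released isothiocyanate followed over time (up to 24 h and beyond) to build concentration–time curves.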

[5] = Half life in mouse plasma by HPLC method; assay type: ADME, cell-free
Danio rerio [6] = organism: Danio rerio; experiment: Anti-inflammatory activity in EGFP transgenic Zebrafish model of neutrophil inflammation assessed as reduction in number of neutrophil migration at 5 ug/ml incubated for 3 hrs by stereofluorescence microscopy; assay type: functional, organism-based
How it was run: (§2)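 72 h post-fertilization EGFP transgenic zebrafish, 24 larvae split into 4 groups (vehicle control, reference, two test articles); compound added to culture wells for 3 h; migrating neutrophils counted; P vs control by statistical comparison.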

Danio rerio [7] = organism: Danio rerio; experiment: Anti-inflammatory activity in EGFP transgenic Zebrafish model of neutrophil inflammation assessed as reduction in number of neutrophil migration at 0.5 ug/ml incubated for 3 hrs by stereofluorescence microscopy; assay type: functional, organism-based
How it was run: as §2

Rattus norvegicus [8] = experiment: Anti-inflammatory activity in Wistar rat model of Freund's complete adjuvant-induced rheumatoid arthritis model assessed as reduction in paw swelling at 10 mg/kg, po dosed every day from day 16 after initial inflammation and measured after 10 days; assay type: functional, organism-based
How it was run: (§3)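 Wistar rats with Freund's complete adjuvant-induced arthritis, 30 randomized into 5 groups; oral daily dosing from day 16 after initial inflammation, reference 1 mg/kg, test 10, 20, 40 mg/kg; paw swelling degree tracked over days; P < .05 vs model group.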

Rattus norvegicus [9] = experiment: Toxicity in Wistar rat model of Freund's complete adjuvant-induced rheumatoid arthritis model assessed as increase in body weight at 10 mg/kg, po dosed every day from day 16 after initial inflammation (reference value: 84.6 g); assay type: organism-based; details: in vivo
Danio rerio [10] = organism: Danio rerio; experiment: Potency index, ratio of dexamethasone to test compound anti-inflammatory activity in EGFP transgenic Zebrafish model of neutrophil inflammation assessed as reduction in number of neutrophil migration incubated for 3 hrs by stereofluorescence microscopy; assay type: functional
Rattus norvegicus [11] = experiment: Toxicity in Wistar rat model of Freund's complete adjuvant-induced rheumatoid arthritis model assessed as increase in body weight at 40 mg/kg, po dosed every day from day 16 after initial inflammation (reference value: 84.6 g); assay type: organism-based; details: in vivo
Rattus norvegicus [12] = experiment: Anti-inflammatory activity in Sprague-Dawley rat model of carrageenan-induced paw edema assessed as reduction in hind paw volume at 10 to 50 mg/kg, po dosed for 2 times at 6 hrs after carrageenan injection measured after 8 to 10 hrs; assay type: functional, organism-based; details: in the assay text read “at 2 and 6 hrs” for “at 6 hrs”
How it was run: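 Sprague-Dawley rats, 30 randomized into 5 groups (6 per group); oral dosing twice, at 2 h and 6 h after finishing carrageenan injection into paw; reference 5 mg/kg, test 10, 20, 50 mg/kg; swelling followed over time (to 10 h); significance vs model group.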

[13] = Prodrug conversion in mouse plasma assessed as Tmax for formation of 5-(4-isothiocyanatobutylthio)-1-phenyl-1H-tetrazole measured after 24 hrs by HPLC method; assay type: ADME, cell-free
Mus musculus [14] = experiment: Toxicity in Kunming white mouse assessed as survival at 200 mg/kg, po dosed everyday for 5 weeks; assay type: organism-based; details: in vivo, 840 h
How it was run: (§4)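 Mice were dosed orally once daily at 200 mg/kg for 5 weeks alongside an untreated control group. Survival and body weight were recorded over the dosing period and compared with controls.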

Rattus norvegicus [15] = experiment: Anti-inflammatory activity in Wistar rat model of Freund's complete adjuvant-induced rheumatoid arthritis model assessed as reduction in paw swelling at 10 to 40 mg/kg, po dosed every day from day 16 after initial inflammation; assay type: functional, organism-based
How it was run: as §3

Mus musculus [16] = experiment: Toxicity in Kunming white mouse assessed as effect on body weight at 200 mg/kg, po dosed everyday for 5 weeks measured from day 30 onwards; assay type: organism-based; details: in vivo, 840 h
How it was run: as §4

Rattus norvegicus [17] = experiment: Toxicity in Wistar rat model of Freund's complete adjuvant-induced rheumatoid arthritis model assessed as increase in body weight at 20 mg/kg, po dosed every day from day 16 after initial inflammation (reference value: 84.6 g); assay type: organism-based; details: in vivo
Rattus norvegicus [18] = experiment: Anti-inflammatory activity in Wistar rat model of Freund's complete adjuvant-induced rheumatoid arthritis model assessed as reduction in paw swelling at 10 to 20 mg/kg, po dosed every day from day 16 after initial inflammation and measured after 10 days; assay type: functional, organism-based
How it was run: as §3

[19] = Prodrug conversion in mouse plasma assessed as formation of 5-(4-isothiocyanatobutylthio)-1-phenyl-1H-tetrazole measured after 24 hrs by HPLC method; assay type: ADME, cell-free
Danio rerio [20] = organism: Danio rerio; experiment: Anti-inflammatory activity in EGFP transgenic Zebrafish model of neutrophil inflammation assessed as reduction in number of neutrophil migration at 30 ug/ml incubated for 3 hrs by stereofluorescence microscopy; assay type: functional, organism-based
How it was run: as §2

Rattus norvegicus [21] = experiment: Anti-inflammatory activity in Wistar rat model of Freund's complete adjuvant-induced rheumatoid arthritis model assessed as reduction in paw swelling at 1 mg/kg, po dosed every day from day 16 after initial inflammation; assay type: functional, organism-based
How it was run: as §3

Rattus norvegicus [22] = experiment: Anti-inflammatory activity in Wistar rat model of Freund's complete adjuvant-induced rheumatoid arthritis model assessed as reduction in paw swelling at 1 mg/kg, po dosed every day from day 16 after initial inflammation and measured after 10 days; assay type: functional, organism-based
How it was run: as §3

[23] = Drug level in HEPES buffer at pH 7.4 treated with 2-(2-(2-(dimethylamino)ethoxy)ethoxy)ethyl 4-(1-phenyl-1H-tetrazol-5-ylthio)butylcarbamodithioate assessed as active compound formation measured at 2 hrs by HPLC method; assay type: physicochemical; details: pH 7.4, 2 h
How it was run: as §1

[24] = Drug level in HEPES buffer at pH 7.4 treated with 2-(2-(2-(dimethylamino)ethoxy)ethoxy)ethyl 4-(1-phenyl-1H-tetrazol-5-ylthio)butylcarbamodithioate assessed as active compound formation measured during 2 to 30 hrs by HPLC method; assay type: physicochemical
How it was run: as §1

[25] = Drug level in mouse plasma treated with 2-(2-(2-(dimethylamino)ethoxy)ethoxy)ethyl 4-(1-phenyl-1H-tetrazol-5-ylthio)butylcarbamodithioate assessed as active compound formation measured after 24 hrs by HPLC method; assay type: ADME, cell-free

Structure (SMILES): C[S+]([O-])CCCCN=C=S (stereo not given) [SULFORAPHANE]
half-life (clinical): 1.77 h | half-life (in vivo): 2.2 h

Drug metabolism [1]: Metabolite_Detected | Tmax [2]: 2 h | Time [3]: 24 h | Stability [4]: Stable | half-life [5]: 6 h
Structure (SMILES): CN(C)CCOCCOCCSC(=S)NCCCC[S+](C)[O-] (stereo not given)
Activity (Danio rerio [6]): Active

Structure (SMILES): CN(C)CCOCCOCCSC(=S)NCCCCSc1nnnn1-c1ccccc1
Time [3]: 10 h | Activity (Danio rerio [7]): Active | Activity (Rattus norvegicus [8]): Active | Activity (Rattus norvegicus [9]): 80.8 g | Ratio (Danio rerio [10]): 300 | Activity (Rattus norvegicus [11]): 58.2 g | Activity (Rattus norvegicus [12]): Active | Stability [4]: Stable | Tmax [13]: 2 h | Activity (Mus musculus [14]): Non-Toxic | Activity (Rattus norvegicus [15]): Active | Activity (Mus musculus [16]): Non-Toxic | Activity (Rattus norvegicus [17]): 70.8 g | Activity (Rattus norvegicus [18]): Active | half-life [5]: 6 h | Drug metabolism [19]: Metabolite_Detected

Structure (SMILES): C[C@@H]1C[C@H]2[C@@H]3CCC4=CC(=O)C=C[C@]4(C)[C@@]3(F)[C@@H](O)C[C@]2(C)[C@@]1(O)C(=O)CO
Activity (Danio rerio [20]): Active

Structure (SMILES): CN(Cc1cnc2nc(N)nc(N)c2n1)c1ccc(C(=O)N[C@@H](CCC(=O)O)C(=O)O)cc1
Activity (Rattus norvegicus [21]): Active | Activity (Rattus norvegicus [22]): Active

Drug uptake [23]: Active | Drug uptake [24]: Active | Drug uptake [25]: Active
Structure (SMILES): S=C=NCCCCSc1nnnn1-c1ccccc1
